Assay results from different studies.
Lines come from different studies, so protocols differ.
Organism: Mycolicibacterium smegmatis
Observed: microbial growth

| SMILES | test | system | setting | MIC |
| --- | --- | --- | --- | --- |
| Nc1ccc(C(=O)O)c(O)c1 | broth dilution | MC^2155 |  | 1.25 µg/mL |
| CC(C)=CCC/C(C)=C/CNCCOC(C)(C)C |  |  |  | 50 µg/mL |
| O=C(Nc1ncc([N+](=O)[O-])s1)c1ccccn1 | agar dilution | MC^2155 |  | 100 µM |
| CNC(=O)c1cc(Oc2ccc(NC(=O)Nc3ccc(Cl)c(C(F)(F)F)c3)cc2)ccn1 |  | MC2155 |  | 50 µM |
| COC1C(O)C(n2ccc(=O)[nH]c2=O)OC1C(OC1OC(C(=O)NC2CCCCNC2=O)=CC(O)C1O)C(N)=O (stereo not shown) | broth dilution | ATCC607 |  | 6.5 µg/mL |
| CO[C@H]1/C=C/O[C@@]2(C)Oc3c(C)c(O)c4c(O)c(c(/C=N/N5CCN(C)CC5)c(O)c4c3C2=O)NC(=O)/C(C)=C\C=C\[C@H](C)[C@H](O)[C@@H](C)[C@@H](O)[C@@H](C)[C@H](OC(C)=O)[C@@H]1C | resazurin | ATCC607 | 72 h | 1.58 µg/mL |
| CC(C)=CCC/C(C)=C/CNC(=O)COC1C2CC3CC(C2)CC1C3 (stereo not shown) |  |  |  | 6.2 µg/mL |
| CO[C@H]1/C=C/O[C@@]2(C)Oc3c(C)c(O)c4c(O)c(c(/C=N/N5CCN(C)CC5)c(O)c4c3C2=O)NC(=O)/C(C)=C\C=C\[C@H](C)[C@H](O)[C@@H](C)[C@@H](O)[C@@H](C)[C@H](OC(C)=O)[C@@H]1C | agar dilution |  |  | > 25 µg/mL |
| CC(C)=CCC/C(C)=C/C[N+](C)(C)CCOC1C2CC3CC(C2)CC1C3.[I-] (stereo not shown) |  |  |  | 12 µg/mL |
| CN[C@@H]1[C@@H](O)[C@@H](O[C@@H]2[C@@H](O)[C@H](O[C@H]3O[C@H]([C@@H](C)O)[C@@H](O)[C@H](O)[C@H]3N)[C@@H](N)C[C@H]2N)OC[C@]1(C)O | broth dilution |  | 72 h | 8 µg/mL |
| CC(C)=CCC/C(C)=C/CNCCNC1C2CC3CC(C2)CC1C3 (stereo not shown) |  |  |  | 3.1 µg/mL |
| COc1nc2ccc(Br)cc2cc1[C@@H](c1ccccc1)[C@@](O)(CCN(C)C)c1cccc2ccccc12 |  |  |  | 0.03 µg/mL |
| O=C(Nc1ccccc1)Nc1ncc([N+](=O)[O-])s1 | agar dilution | MC^2155 |  | > 100 µM |
| CC(C)=CCC/C(C)=C/COCCNC1C2CC3CC(C2)CC1C3 (stereo not shown) |  |  |  | 6.2 µg/mL |
| COC1C(C(OC2OC(C(=O)NC3CCCCNC3=O)=CC(O)C2O)C(N)=O)OC(n2ccc(=O)[nH]c2=O)C1OC (stereo not shown) | broth dilution | ATCC607 |  | > 200 µg/mL |
| CN[C@H](CC(C)C)C(=O)N[C@H]1C(=O)N[C@@H](CC(N)=O)C(=O)N[C@H]2C(=O)N[C@H]3C(=O)N[C@H](C(=O)N[C@H](C(=O)O)c4cc(O)cc(O)c4-c4cc3ccc4O)[C@H](O)c3ccc(c(Cl)c3)Oc3cc2cc(c3O[C@@H]2O[C@H](CO)[C@@H](O)[C@H](O)[C@H]2O[C@H]2C[C@](C)(N)[C@H](O)[C@H](C)O2)Oc2ccc(cc2Cl)[C@H]1O | resazurin | ATCC607 | 72 h | 3.12 µg/mL |
| CO[C@H]1/C=C/O[C@@]2(C)Oc3c(C)c(O)c4c(O)c(c(/C=N/N5CCN(C)CC5)c(O)c4c3C2=O)NC(=O)/C(C)=C\C=C\[C@H](C)[C@H](O)[C@@H](C)[C@@H](O)[C@@H](C)[C@H](OC(C)=O)[C@@H]1C | broth dilution |  |  | 162 µM |
| CC[C@@H](CO)NCCN[C@@H](CC)CO | resazurin | ATCC607 | 72 h | 0.39 µg/mL |
| CN[C@H](CC(C)C)C(=O)N[C@H]1C(=O)N[C@@H](CC(N)=O)C(=O)N[C@H]2C(=O)N[C@H]3C(=O)N[C@H](C(=O)N[C@H](C(=O)O)c4cc(O)cc(O)c4-c4cc3ccc4O)[C@H](O)c3ccc(c(Cl)c3)Oc3cc2cc(c3O[C@@H]2O[C@H](CO)[C@@H](O)[C@H](O)[C@H]2O[C@H]2C[C@](C)(N)[C@H](O)[C@H](C)O2)Oc2ccc(cc2Cl)[C@H]1O | resazurin | MC^2155 | 24 h | 0.78 µg/mL |
